Experimental data published in ChEMBL document CHEMBL1152520.

Key:
[1] = test system: RAW264.7; experiment: Inhibition of LPS-induced NF-kappaB transcriptional activation expressed in mouse RAW264.7 cells assessed as NF-kappaB activity at 10 uM treated after LPS challenge measured after 24 hrs by luciferase reporter gene assay relative to control; format: cell-based
Procedure, shortened: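 RAW 264.7 cells, about 1 10^5 per well, were seeded 24 h before co-transfection (lipofectamine plus) with pAP-1-Luc or pNF-κB-Luc plus the pGL-hRluc internal control. At 48 h post-transfection, E. coli 0111:B4 LPS (100 ng/mL final) was added for 6 h. Compound in DMSO (10 µM final) was then added and cells were harvested 24 h later. Dual-luciferase readout: firefly/Renilla ratio expressed as multiples of the untreated control, mean SEM, n = 3. Paired Student's t-test.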

[2] = Inhibition of LPS-induced AP1 transcriptional activation expressed in mouse RAW264.7 cells assessed as AP1 activity at 10 uM treated after LPS challenge measured after 24 hrs by luciferase reporter gene assay relative to control

Structure (SMILES) | luciferase ratio [1] | Activity [2]
C[C@@]12CC[C@@H]3[C@@](CC[C@H]4[C@@]3(C)CCC[C@@]4(C)C(=O)O)(CC(=O)N1)C2 | 0.15 | 3.19
CC1=CC[C@@H]2[C@](CC#N)(CC[C@H]3[C@@]2(C)CCC[C@@]3(C)C(=O)O)C1 | 0.18 | 2.22
C[C@@]12CC[C@@H]3[C@@](C/C1=N\O)(C2)[C@@H](O)C[C@H]1[C@@]3(C)[C@@H](O)CC[C@@]1(C)C(=O)O | 0.26 | 3.37
C[C@@]12CC[C@@H]3[C@@](CC[C@H]4[C@@]3(C)CCC[C@@]4(C)C(=O)O)(C/C1=N\O)C2 | 0.15 | 4.87
C[C@@]12CC[C@H]3[C@]4(C)CCC[C@@](C)(C(=O)O)[C@H]4C[C@H](O)[C@]3(C/C1=N\O)C2 | 0.16 | 2.69
C[C@@]12CC[C@@H]3[C@@](CC1=O)(C2)[C@@H](O)C[C@H]1[C@@]3(C)[C@@H](O)CC[C@@]1(C)C(=O)O | 0.16 | 2.98
C[C@@]12CC[C@@H]3[C@@](CC[C@H]4[C@@]3(C)CCC[C@@]4(C)C(=O)O)(CC(=O)O1)C2 | 0.2 | 2.38
CC1=C[C@@]2(CC#N)CC[C@H]3[C@@](C)(CCC[C@@]3(C)C(=O)O)[C@@H]2CC1 | 0.22 | 2.85
C[C@@]12CC[C@@H]3[C@@](CC[C@H]4[C@@]3(C)[C@@H](O)CC[C@@]4(C)C(=O)O)(C/C1=N\O)C2 | 0.13 | 3.52
